# Assays:
# [1] = target: full-length GFP-Munc13-1 W588K (Rattus norvegicus, UniProt Q62768, W588K); experiment: PMA-induced membrane translocation, confocal microscopy of Neuro-2a cells; assay type: cell-based; conditions: 1000 nM PMA, 0-8 min, vs wild-type
# [2] = target: full-length GFP-Munc13-1 W588F (Rattus norvegicus, UniProt Q62768, W588F); experiment: as above; assay type: cell-based; conditions: 1000 nM PMA, 0-8 min, vs wild-type
# [3] = target: full-length GFP-Munc13-1 W588A (Rattus norvegicus, UniProt Q62768, W588A); experiment: PMA-induced membrane translocation, confocal microscopy of Neuro-2a cells; assay type: cell-based; conditions: 1000 nM PMA, 0-8 min, vs wild-type
# Method in brief: (§1)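 EGFP-tagged full-length rat Munc13-1 mutants were made by site-directed mutagenesis. Neuro-2a cells (passage 2–15; RPMI-1640, 10% FBS, 2 mM L-glutamine; 37 °C) were transfected with Lipofectamine 3000. After 24 h, cells went into phenol-red-free DMEM with 1% FBS. PMA (1000 nM) was added at time 0, with confocal imaging every 20 s (ex 488 nm, em 500–530 nm). Membrane/cytoplasm intensity ratio used three ~5 μm2 regions at 0, 2, 4 and 8 min; 3 cells × 3 experiments, mean ± SEM.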
# [4] = target: full-length GFP-Munc13-1 W599D (Rattus norvegicus, UniProt Q62768, W588D); experiment: as above; assay type: cell-based; conditions: 1000 nM PMA, 0-8 min, vs wild-type
# Method in brief: as §1
# [5] = target: full-length GFP-Munc13-1 W588Y (Rattus norvegicus, UniProt Q62768, W588Y); experiment: as above; assay type: cell-based; conditions: 1000 nM PMA, 0-8 min, vs wild-type
# Method in brief: as §1
# [6] = target: GFP tagged Munc13-1 C1 domain (Rattus norvegicus, UniProt Q62768); experiment: Translocation after PMA treatment, confocal microscopy of LNCaP cells; assay type: cell-based
# Method in brief: (§2)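 LNCaP cells (passage 2–15; RPMI-1640, 10% FBS, 2 mM L-glutamine) were grown to 75% confluency and transfected with Lipofectamine plus Plus reagent 24 h after plating. They expressed GFP-tagged rat Munc13-1 C1 domain or GFP-tagged full-length protein. After a further 24 h, cells were moved to phenol-red-free DMEM with 1% FBS. PMA (100 or 1000 nM) was added and localization was followed by live confocal imaging (GFP ex 488 nm); 3 independent experiments.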
# [7] = target: GFP-tagged full-length Munc13-1 (Rattus norvegicus, UniProt Q62768); experiment: as above; assay type: cell-based
# Method in brief: as §2
# [8] = target: Munc13-1 WT C1 domain (Rattus norvegicus, UniProt Q62768); experiment: In vitro [^3H]PDBu binding assay, GST-tagged C1 domain; conditions: for Kd: 100 μg/mL lipid
# [9] = target: Munc13-1 W22A mutant C1 domain (Rattus norvegicus, UniProt Q62768, W588A); experiment: as above; conditions: 100 μg/mL lipid, 0.1 mM Ca2+
# [10] = target: Munc13-1 W22A mutant C1 domain; experiment: as above; design: species or system rat
# [11] = target: Munc13-1 W22K mutant C1 domain (Rattus norvegicus, UniProt Q62768, W588K); experiment: as above; conditions: 100 μg/mL lipid, 0.1 mM Ca2+
# [12] = target: Munc13-1 W22K mutant C1 domain; experiment: as above; design: species or system rat
# [13] = target: full-length Munc13-1 wild-type protein (Rattus norvegicus, UniProt Q62768); assay type: binding; conditions: 100 μg/mL lipid (100% PS), 0.1 mM Ca2+
# Method in brief: (§3)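 Rat full-length Munc13-1 (WT or W588 mutant) was expressed as an N-terminal Halo fusion in transfected HEK-293 cells and harvested after one day. It was purified on Halo-link resin, released with TEV protease and stored in 30% glycerol at –80 °C. [3H]PDBu saturation binding used 100 μg/mL lipid (100% PS) and 0.1 mM Ca2+. Kd came from saturation/Scatchard analysis; triplicate points, 3–6 experiments, mean ± SEM.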
# [14] = target: full-length Munc13-1 protein incorporating the W22K mutation (W588 K) (Rattus norvegicus, UniProt Q62768, W588K); conditions: in vitro binding conditions as for full-length WT
# Method in brief: as §3
# [15] = target: full-length Munc13-1 mutated at W588D (Rattus norvegicus, UniProt Q62768, W588D); assay type: binding; conditions: preparation from cells expressing the mutant
# [16] = test system: PKCδ C1B W22R; conditions: PS concentration 10%; cited from earlier work
# [17] = test system: W22G of PKCδ C1B; conditions: 100% PS; cited from earlier work
# [18] = test system: W22G of PKCθ C1B; conditions: 100% PS; cited from earlier work
smiles,measurement,setting,value
"CCCCCCCCCCCCCC(=O)O[C@@H]1[C@@H](C)[C@@]2(O)[C@@H](C=C(CO)C[C@]3(O)C(=O)C(C)=C[C@@H]23)[C@@H]2C(C)(C)[C@]12OC(C)=O [PMA, phorbol 12-myristate 13-acetate]",translocation in response to PMA,[1],did not significantly influence the translocation
same,translocation in response to PMA,[2],did not significantly influence the translocation
same,translocation in response to PMA,[3],significantly decreased translocation
same,translocation in response to PMA,[4],totally abolished
same,translocation in response to PMA,[5],delayed
same,translocation of GFP-C1 domain,[6]; 100 nM PMA,Translocation was not observed
same,translocation of GFP-C1 domain,[6]; 1000 nM PMA,translocated within 10 min from the nucleus to internal membranes but not to the plasma membrane
same,translocation of full-length Munc13-1,[7],translocated to the plasma membrane
"CCCC(=O)O[C@@H]1[C@@H](C)[C@@]2(O)[C@@H](C=C(CO)C[C@]3(O)C(=O)C(C)=C[C@@H]23)[C@@H]2C(C)(C)[C@]12OC(=O)CCC [[^3H]PDBu, [20-^3H]Phorbol 12,13-dibutyrate]",amount of [^3H]PDBu bound at 100% PS relative to that at 20% PS,"[8]; 5 nM [^3H]PDBu, 100 μg/mL phospholipid, 0.1 mM Ca2+",less than 15%
same,fold weaker binding affinity than that of the C1b domain of PKCδ,[8]; 100% PS,100 fold
same,Kd,"[8]; Lipid 20:80 PS:PC, 0.1 mM Ca2+",32.5 ± 2.6 nM
same,Kd,"[8]; Lipid 100:0 PS:PC, 0.1 mM Ca2+",98 ± 36 nM
same,Kd,[9]; Lipid 20:80 PS:PC,> 1000 nM
same,Kd,[9]; Lipid 100:0 PS:PC,460 ± 260 nM
same,Kd(mutant)/Kd(WT),[10]; Lipid 20:80 PS:PC,>31
same,Kd(mutant)/Kd(WT),[10]; Lipid 100:0 PS:PC,4.7
same,Kd,[11]; Lipid 20:80 PS:PC,420 ± 120 nM
same,Kd,[11]; Lipid 100:0 PS:PC,160 ± 20 nM
same,Kd(mutant)/Kd(WT),[12]; Lipid 20:80 PS:PC,13
same,Kd(mutant)/Kd(WT),[12]; Lipid 100:0 PS:PC,1.6
same,Kd,[13],3.7 ± 0.32 nM
same,Kd,[14],3.3 ± 1.2 nM
same,[^3H]PDBu binding,[15],did not see any binding
CCCCCCCCCCCCCC(=O)O[C@@H]1[C@@H](C)[C@@]2(O)[C@@H](C=C(CO)C[C@]3(O)C(=O)C(C)=C[C@@H]23)[C@@H]2C(C)(C)[C@]12OC(C)=O [phorbol ester],Kd,"[8]; Lipid 100:0 PS:PC, 0.1 mM Ca2+",98 nM
same,Kd(mutant)/Kd(WT),[10]; Lipid 100:0 PS:PC,~ 5
same,Kd(mutant)/Kd(WT),[12]; Lipid 20:80 PS:PC,13
same,Kd(mutant)/Kd(WT),[12]; Lipid 100:0 PS:PC,1.6
same,Kd,[13],3.7 nM
same,fold reduced phorbol ester affinity as compared to the WT,[16],9 fold
same,fold reduction in phorbol ester affinity as compared to WT,[17],31 fold
same,fold reduction in phorbol ester affinity as compared to WT,[18],8 fold
